Experimental findings from ChEMBL document CHEMBL4425126 (J Med Chem, 2016) are described below.

Calls of active or inactive are those of the source. No cut-off for these calls is given here.

In one data set the test system is SW480 (Homo sapiens). Nature of the data set: Cytotoxicity against human SW480 cells pre-incubated with CuCl2 for 60 mins followed by compound addition for 72 hrs by MTT assay. (In general: Tetrazolium assays rely on reduction of a dye to a coloured formazan, in cell work by metabolically active cells.)
For a further data set, the system named is HL-60. Nature of the data set: Induction of intracellular ROS generation in human HL60 cells at 1 and 5 uM in presence of CuCl2 incubated for 30 mins by DCF-DA staining based fluorescence assay. It is filed as functional, cell-based. In a few lines: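 HL-60 cells (5 × 10^5 per sample, phenol-free Hanks balanced salt solution) were loaded with DCF-DA for 30 min. CuCl2 was added 15 min before the thiosemicarbazone, at a ligand:Cu ratio of 1:1 or 1:2. Drug exposure lasted a further 30 min, and mean fluorescence was read by flow cytometry. H2O2 (200 μM) served as control. Data are mean ± SD of three experiments.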

For data set [1], the system named is SW480. Briefly: Induction of morphological changes in human SW480 cells assessed as induction of vesicular blebbing in cytosol at 2.5 uM incubated for 48 hrs by phase contrast microscopy. It is filed as functional, cell-based.
The test system of data set [2] is SW480. Briefly: Induction of morphological changes in human SW480 cells assessed as induction of massive cell flattening at 2.5 uM incubated for 48 hrs by phase contrast microscopy. It is filed as functional, cell-based.
The test system of data set [3] is SW480. Nature of the data set: Induction of morphological changes in human SW480 cells assessed as induction of vacuoles at 2.5 uM incubated for 24 hrs by phase contrast microscopy. It is filed as functional, cell-based. In outline: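 SW480 cells (MEM + 10% FCS) were treated for 24 h and then photographed at 400× magnification with an sCMOS camera on a fluorescence microscope to visualise cytoplasmic vacuoles.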

A short description of a further data set: physchem. Conditions: n-octanol/water, pH 7.4.

For the molecule `CNC(=S)N/N=C/c1ncccc1N(C)C`, the result with SW480 (Homo sapiens), in the data set with HL-60 and in the data set with SW480 [1] was Active. For the same molecule, in the data set on SW480 [2], the outcome was inactive.

With `CNc1cccnc1/C=N/N=C(/N)S`, the outcome in the data set on SW480 [2] was Active.

As to `CNc1cccnc1/C=N/NC(=S)N(C)C`, the result with SW480 (Homo sapiens) was Active. Moreover, the outcome with SW480 [2] was inactive.

For `CN(C)C(=S)NN=C(c1ccccn1)c1ccccn1`, in the data set on SW480 (Homo sapiens), the result was Active.

Take `CN(C)C(=S)N/N=C/c1ncccc1N(C)C`: the result in the data set with HL-60, with SW480 [1] and with SW480 [3] was Active.

In the case of `CNC(=S)N/N=C/c1ncccc1N`, in the data set on SW480 [2], the outcome was Active.

Regarding `NC(=S)N/N=C/c1ncccc1N`, in the data set on SW480 (Homo sapiens), the outcome was inactive. The result in the data set with HL-60 and in the data set on SW480 [2] was Active.

One may read the logD as the decadic logarithm of the distribution of all forms, ionised or not, between an organic phase and buffer at a given pH. `CN(C)C(=S)N/N=C/c1ncccc1N` showed a logD in “physchem” of 1.3. Moreover, the result in the data set with HL-60 was Active.

Regarding `CN(C)c1cccnc1/C=N/NC(N)=S`, the result in the data set with SW480 (Homo sapiens) was Active.
